Sampled rows, rich in hits. Any-hit rate of the full collection: about 1.7%.
Runt-CBFb FRET – blocks binding of human RUNX1 Runt domain to CBFb. actives 0.46% (n = 220,000). inhibition, % at 20 µM. Cerulean-Runt/Venus-CBFb FRET ratio 530/480, 1 h;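 active = inhibition over about 50% at 20 µM in the single-dose screen, limit read from the data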;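 also: 0% = DMSO wells and 100% = excess unlabeled CBFb competitor control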
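Measured by: fluorescence energy transfer, 422 nm excitation, 530/480 nm emission; Assay system: Cerulean-Runt domain; Medium: Tris pH 7.5 buffer with BSA; Measure: loss of energy transfer signal; Controls: 5 µM unlabeled CBFb as full-inhibition high control; Incubation: protein complex preformed 1 h, compound exposure 1 h, room temperature, dark.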
Runt-SMMHC FRET – inhibitors of human RUNX1 Runt domain binding to CBFb-SMMHC | inhibition, % at 20 µM | AID 1434 | Cerulean-Runt/Venus-CBFb-SMMHC FRET ratio 530/480, 1 h | actives 0.74% (n = 220,000) | Q01196+Q13951;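 active = mean inhibition across duplicate retests at 20 µM reaching about 50%, limit read from the data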;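 also: 0% = DMSO wells and 100% = wells with excess untagged CBFb-SMMHC; inhibitors lower the FRET ratio by blocking Runt binding to CBFb-SMMHC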
Hck-Nef inh – blocks Nef-activated human Hck kinase. Recombinant Hck-YEEI plus Nef, Z-Lyte FRET kinase assay. inhibition, % at 20 µM. actives 0.68% (n = 220,000). AID 463187;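 active = Hck-Nef kinase inhibition above about 50%, limit read from the data; inactive = inhibition below that limit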;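 also: 0% = DMSO with Hck plus Nef and 100% = Hck alone without Nef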
Target sequence (P08631 whole entry, looked up): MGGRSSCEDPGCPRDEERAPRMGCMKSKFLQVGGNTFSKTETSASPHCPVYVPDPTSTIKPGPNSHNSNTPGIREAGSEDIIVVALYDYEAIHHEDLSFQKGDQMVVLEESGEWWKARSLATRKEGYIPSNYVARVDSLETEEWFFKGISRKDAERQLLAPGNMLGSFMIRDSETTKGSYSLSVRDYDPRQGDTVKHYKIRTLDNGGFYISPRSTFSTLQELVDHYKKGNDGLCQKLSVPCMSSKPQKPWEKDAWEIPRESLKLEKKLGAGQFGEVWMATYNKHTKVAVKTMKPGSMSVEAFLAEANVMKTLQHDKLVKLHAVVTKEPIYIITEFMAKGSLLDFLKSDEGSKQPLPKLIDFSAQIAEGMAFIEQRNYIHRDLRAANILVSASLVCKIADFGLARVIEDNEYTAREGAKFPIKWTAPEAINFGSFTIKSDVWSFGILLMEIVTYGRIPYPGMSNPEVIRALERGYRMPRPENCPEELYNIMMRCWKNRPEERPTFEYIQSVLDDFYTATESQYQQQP
RanGTP-Impb inh – disruptors of Ran-importin-beta complex formation – biochemical, FRET, CFP-Ran, YFP-importin-beta, homogeneous, primary screen. cell-free CFP-Ran/YFP-importin-beta FRET ratio. actives 1.1% (n = 300,000). inhibition, % (test concentration not listed);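 active = more than half of the replicate wells show a fall in the fluorescence ratio signal beyond about 16%, limit read from the data, passing the limit was not always enough; inconclusive = exactly half of the replicate wells pass the set limit; inactive = fewer than half of replicates pass the limit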;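 also: 0% = DMSO wells and 100% = Ran loaded with GDP instead of GTP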
Numbers without * were called inactive; ? = inconclusive; nt = not tested or not shown.

SMILES | Runt-CBFb FRET | Runt-SMMHC FRET | Hck-Nef inh | RanGTP-Impb inh
N#Cc1c(C(F)(F)F)cc(=O)n2c1[nH]c1ccccc12 | nt | nt | nt | 91*
CC(=O)c1ccc(COC(=O)c2cc3ccccc3oc2=O)cc1 | nt | nt | nt | 3
COc1cccc(N(CC(=O)NCCSCc2ccc(Cl)cc2)S(C)(=O)=O)c1 | nt | nt | nt | 3
N#Cc1ccc(/C=N/NC(=O)c2cccc(S(=O)(=O)N3CCOCC3)c2)cc1 | 1 | -1 | -15 | 32*
O=C(NCc1nc2ccccc2[nH]1)C1=C[C@@H](C2CCCCC2)C[C@@H](OCCCCO)O1 | 1 | 0 | 20 | 5
Cc1nc([N+](=O)[O-])c(Sc2nc3ccc([N+](=O)[O-])cc3[nH]2)n1Cc1ccccc1 | 115* | 6 | 2 | -1
O=C(CCc1c[nH]c2ccccc12)OCC(=O)N1CCN(S(=O)(=O)c2ccccc2)CC1 | nt | nt | nt | 1
CC(C)(C)C1CCc2sc(C(=O)NNC(=O)CCl)cc2C1 (centres undefined) | -3 | 3 | 14 | -2
CCCn1c(=S)[nH]c2cc(C(=O)N(CCO)Cc3ccccc3)ccc2c1=O | nt | nt | nt | 4
COc1ccc(N=c2oc3cc(O)ccc3cc2C(=O)NCC2CCCO2)c(OC)c1 (centres undefined) | 11 | 41 | 22 | 176*
COc1ccc(Nc2nc(OC)nc(OC)n2)cc1 | nt | nt | nt | -1
CCCCn1c(=NC(C)=O)c(C#N)cc2c(=O)n3cccc(C)c3nc21 | nt | nt | nt | 85*
COc1ccc(C2C(C#N)=C(N)OC(C(C)(C)C)=C2C#N)cc1OC (centres undefined) | 5 | 11 | 2 | 8
CCOc1ccc(C2=C/C(=C/c3cccnc3)C(=O)O2)cc1 | 12 | 78 | -3 | 29*
CC1(C)OC(=O)C(=Cc2ccc(-c3ccc(S(N)(=O)=O)cc3)o2)C(=O)O1 | 8 | 18 | 58* | -2
NS(=O)(=O)c1ccc(CCNC(=O)COC(=O)/C=C/c2ccc(Cl)cc2)cc1 | -1 | 2 | 15 | 0
NN1C(=O)/C(=C2/Sc3ccccc3N2CCCS(=O)(=O)O)SC1=S | nt | nt | nt | 14
COc1ccc([N+](=O)[O-])cc1NC(=O)Cc1ccccc1Cl | 0 | -3 | 3 | -4
CCc1ccc(-c2cn3nc(-c4ccccc4)cnc3n2)cc1 | 2 | 12 | 4 | 21*
CC(O)[C@H]1CNC(=O)C(=O)N1CC(C)(C)C (some centres undefined) | 0 | 1 | 12 | 2
CCN1CCN(C(=O)CSc2cc(=O)n(CC)c3ccccc23)CC1 | -1 | -1 | 0 | 37*
Cc1cc(=O)oc2c(CN3CCCC3)c(O)ccc12 | nt | nt | nt | 9
CC(C)CN(Cc1c(O)ccc2c3c(c(=O)oc12)CCC3)CC(C)C | 39 | 100* | 49 | 1
Cc1cc(C)n(CCC(=O)N/N=C/c2ccc(O)cc2)n1 | 0 | -6 | 1 | -2
Cc1nc2c([nH]1)C1(CCN(Cc3ccccc3)CC1)C(C#N)=C(N)O2 | 17 | 90* | 1 | nt
SMILES | Runt-CBFb FRET | Runt-SMMHC FRET | Hck-Nef inh | RanGTP-Impb inh
C=CCn1c(N)c(C(=O)NCC2CCCO2)c2nc3ccccc3nc21 (centres undefined) | 4 | 46 | 55* | 107*
COc1ccc(S(=O)(=O)N2CCOCC2)cc1NC(=O)COc1cccnc1[N+](=O)[O-] | 1 | 0 | 23 | 5
CCN(CCn1cccn1)Cc1c(C(=O)N2C[C@@H](C)O[C@@H](C)C2)nc2ccc(Cl)cn12 | 0 | 3 | 29 | 3
COc1ccc(C(=O)N/C(=C\c2ccco2)C(=O)NCCN2CCOCC2)cc1 | nt | nt | nt | -3
CCCCNc1nc2sc3c(c2c(=O)n1-c1cccc(Cl)c1)CCN(C)C3 | 49 | 126* | -24 | 30*
Cc1cc2cc(C#N)c(NCCNC(=S)NCCCN3CCOCC3)nc2cc1C | 43 | 88* | 14 | ?
COC(=O)CSc1nc2ccc(C)cc2cc1C#N | -4 | -12 | -2 | -2
O=c1oc2cc(O)ccc2c2oc3cc(O)ccc3c12 | 23 | 56* | 18 | ?
CCCCn1c(=NC(=O)c2ccc3c(c2)OCO3)c(C#N)cc2c(=O)n3cccc(C)c3nc21 | 56* | 39 | 3 | nt
CCCCCC#CCC#CCC#CCC#CCCCC(=O)O | 14 | 8 | 76* | 0
CC(Sc1ccccc1)C(=O)N1CCN(S(=O)(=O)c2ccc(Cl)cc2)CC1 (centres undefined) | nt | nt | nt | -1
CC1(C)Cc2c(sc3nc(C4CC4)n(N)c(=O)c23)CO1 | 98* | 1 | 22 | 2
CCN(CC(=O)Nc1c(F)cccc1F)C(=O)CCN1C(=O)c2cccc([N+](=O)[O-])c2C1=O | nt | nt | nt | -18
Cc1ccc(-n2cc(CNCCN3CCOC3=O)c(-c3cccc(C)c3)n2)cc1 | nt | nt | 15 | 2

Assay outcomes as filed in PubChem.
